≈ marks a conversion by molar mass, not a printed value.
Experiments:
DNA gyrase = DNA gyrase (Escherichia coli, UniProt P0AES4+P0AES6); assay: Inhibition of Escherichia coli DNA gyrase using fluorescence-tagged DNA by fluorescenct polarization assay; assay type: protein-complex assay
Procedure, shortened: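 E. coli DNA gyrase supercoiling assay. The read-out was differential binding of a fluorescence-tagged DNA to relaxed versus supercoiled DNA, giving IC50.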

[1] = Fraction unbound in human plasma at 10 uM after 16 hrs by LC-MS/MS analysis; assay type: ADME, cell-free
Procedure, shortened: (§1)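 Compound at 10 μM in human, rat or mouse plasma, equilibrium dialysis against buffer at 37 °C for 16 h. Buffer and plasma concentrations measured by LC-MS/MS, and the free fraction taken from their ratio.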

[2] = Solubility of the compound; assay type: physicochemical
Streptococcus pneumoniae = assay: Antimicrobial activity against Streptococcus pneumoniae by broth microdilution method; assay type: functional
Procedure, shortened: (§2)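 Broth microdilution following CLSI guidelines. Values under 12.5 μM are averages of three or more replicates.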

Streptococcus pyogenes = assay: Antimicrobial activity against Streptococcus pyogenes by broth microdilution method; assay type: functional; procedure, shortened: as §2
Staphylococcus aureus [3] = assay: Antimicrobial activity against methicillin-sensitive Staphylococcus aureus by broth microdilution method; assay type: functional; procedure, shortened: as §2
Staphylococcus aureus [4] = assay: Antimicrobial activity against methicillin-resistant and quinolone-resistant Staphylococcus aureus by broth microdilution method; assay type: functional; procedure, shortened: as §2
Haemophilus influenzae = assay: Antimicrobial activity against Haemophilus influenzae by broth microdilution method; assay type: functional; procedure, shortened: as §2
Escherichia coli [5] = assay: Antimicrobial activity against Escherichia coli by broth microdilution method; assay type: functional; procedure, shortened: as §2
Escherichia coli [6] = assay: Antimicrobial activity against tolC-deficient Escherichia coli by broth microdilution method; assay type: functional; procedure, shortened: as §2
[7] = Fraction unbound in mouse plasma at 10 uM after 16 hrs by LC-MS/MS analysis; assay type: ADME, cell-free; procedure, shortened: as §1
[8] = Clearance in mouse at 3 mg/kg, iv or at 10 mg/kg, po by LC-MS/MS method; assay type: ADME, organism-based; settings: in vivo
Procedure, shortened: (§3)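 Male mice (CD-1) or male Wistar Hannover rats, three per experiment, given a 15 min iv infusion at 3 mg/kg or oral dosing at 10 mg/kg. Vehicle was DMA:TEG:saline 40/40/20 for mice and meglumine/cyclodextrin for rats. Serial jugular blood was taken over 0–24 h, plasma analysed by LC-MS/MS, and a noncompartmental analysis used. Mean values are given.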

[9] = Bioavailability in mouse at 3 mg/kg, iv or at 10 mg/kg, po by LC-MS/MS method; assay type: ADME, organism-based; settings: in vivo; procedure, shortened: as §3
[10] = Fraction unbound in rat plasma at 10 uM after 16 hrs by LC-MS/MS analysis; assay type: ADME, cell-free; procedure, shortened: as §1
[11] = Clearance in rat at 3 mg/kg, iv or at 10 mg/kg, po by LC-MS/MS method; assay type: ADME, organism-based; settings: in vivo; procedure, shortened: as §3
[12] = Bioavailability in rat at 3 mg/kg, iv or at 10 mg/kg, po by LC-MS/MS method; assay type: ADME, organism-based; settings: in vivo; procedure, shortened: as §3
Staphylococcus aureus [13] = assay: Antimicrobial activity against methicillin-sensitive Staphylococcus aureus by broth microdilution method in presence of 50% human serum; assay type: functional
Procedure, shortened: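 CLSI broth microdilution against methicillin-sensitive S. aureus, run with 50% human serum added to the medium to reflect plasma protein binding. Values under 12.5 μM are averages of three or more replicates.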

Staphylococcus aureus [14] = assay: Antimicrobial activity against Staphylococcus aureus 2375 harboring GyrA S84L mutant, GyrB R144A mutant and ParC S80Y/E84G/V693M mutant and ParE N141S mutant by broth microdilution method; assay type: functional
Staphylococcus aureus [15] = assay: Antimicrobial activity against wild-type Staphylococcus aureus 516 by broth microdilution method; assay type: functional; procedure, shortened: as §2
Staphylococcus aureus [16] = assay: Antimicrobial activity against Staphylococcus aureus 2792 harboring wild-type GyrA and GyrB R144A mutant by broth microdilution method; assay type: functional

Compound	IC50 (DNA gyrase)	fraction unbound at 16 h, 10 µM [1]	solubility [2]	MIC (Streptococcus pneumoniae)	MIC (Streptococcus pyogenes)	MIC (Staphylococcus aureus [3])	MIC (Staphylococcus aureus [4])	MIC (Haemophilus influenzae)	MIC (Escherichia coli [5])	MIC (Escherichia coli [6])	fraction unbound at 16 h, 10 µM [7]	clearance [8]	bioavailability [9]	fraction unbound at 16 h, 10 µM [10]	clearance [11]	bioavailability [12]	MIC (Staphylococcus aureus [13])	MIC (Staphylococcus aureus [14])	MIC (Staphylococcus aureus [15])	MIC (Staphylococcus aureus [16])
COCc1noc2c(F)c3c(cc12)CC1(C(=O)NC(=O)NC1=O)C1C(C)OC(C)CN31 (racemic)	1600 nM	0.096	180 µM (≈ 77.8 µg/mL)	12 µM (≈ 5.19 µg/mL)	6.2 µM (≈ 2.68 µg/mL)	3.1 µM (≈ 1.34 µg/mL)	6.2 µM (≈ 2.68 µg/mL)	12 µM (≈ 5.19 µg/mL)	200 µM (≈ 86.5 µg/mL)	≤ 0.2 µM										
C[C@@H]1CN2c3c(cc4c(C(F)F)noc4c3F)CC3(C(=O)NC(=O)NC3=O)[C@H]2[C@H](C)O1	480 nM	0.028	> 1000 µM	3.1 µM (≈ 1.36 µg/mL)	1.2 µM (≈ 0.526 µg/mL)	0.39 µM (≈ 0.171 µg/mL)	0.39 µM (≈ 0.171 µg/mL)	0.62 µM (≈ 0.272 µg/mL)	25 µM (≈ 11 µg/mL)	≤ 0.2 µM	0.044	47 mL/min/kg	95%	0.043	1 mL/min/kg	87%	3.1 µM			
CC1CN2c3c(cc4c(C5CC5)noc4c3F)CC3(C(=O)NC(=O)NC3=O)C2C(C)O1 (racemic)	340 nM	0.052	29 µM (≈ 12.4 µg/mL)	25 µM (≈ 10.7 µg/mL)	6.2 µM (≈ 2.66 µg/mL)	1.6 µM (≈ 0.685 µg/mL)	12 µM (≈ 5.14 µg/mL)	3.1 µM (≈ 1.33 µg/mL)	100 µM (≈ 42.8 µg/mL)	≤ 0.2 µM										
CC1CN2c3c(cc4c(C(C)(C)C)noc4c3F)CC3(C(=O)NC(=O)NC3=O)C2C(C)O1 (racemic)	4000 nM	0.042	770 µM (≈ 342 µg/mL)	200 µM (≈ 88.9 µg/mL)	50 µM (≈ 22.2 µg/mL)	18 µM (≈ 8 µg/mL)	18 µM (≈ 8 µg/mL)	200 µM (≈ 88.9 µg/mL)	> 200 µM	3.1 µM (≈ 1.38 µg/mL)										
Cc1noc2c(F)c3c(cc12)CC1(C(=O)NC(=O)NC1=O)[C@H]1[C@H](C)O[C@@H](C)CN31	26000 nM	0.051	340 µM (≈ 137 µg/mL)	> 200 µM	> 200 µM	> 200 µM	> 200 µM	200 µM (≈ 80.5 µg/mL)	> 200 µM	12 µM (≈ 4.83 µg/mL)										
C[C@@H]1CN2c3c(cc4c(C(F)(F)F)noc4c3F)CC3(C(=O)NC(=O)NC3=O)[C@H]2[C@H](C)O1	610 nM	< 0.01	53 µM (≈ 24.2 µg/mL)	12 µM (≈ 5.48 µg/mL)	3.1 µM (≈ 1.41 µg/mL)	0.78 µM (≈ 0.356 µg/mL)	1.6 µM (≈ 0.73 µg/mL)	1.6 µM (≈ 0.73 µg/mL)	25 µM (≈ 11.4 µg/mL)	≤ 0.2 µM	0.078	46 mL/min/kg	63%	0.078	2.3 mL/min/kg	60%	100 µM			
Cc1noc2c(F)c3c(cc12)CC1(C(=O)NC(=O)NC1=O)C1C(C)OC(C)CN31 (racemic)	380 nM	0.063	> 1000 µM	21 µM (≈ 8.45 µg/mL)		2.8 µM (≈ 1.13 µg/mL)	2.5 µM (≈ 1.01 µg/mL)	2.5 µM (≈ 1.01 µg/mL)	100 µM (≈ 40.2 µg/mL)	0.3 µM (≈ 0.121 µg/mL)										
C[C@H]1COc2c(N3CCN(C)CC3)c(F)cc3c(=O)c(C(=O)O)cn1c23.C[C@H]1COc2c(N3CCN(C)CC3)c(F)cc3c(=O)c(C(=O)O)cn1c23.O [LEVOFLOXACIN]																		> 16 µg/mL	0.13 µg/mL	0.25 µg/mL
Cc1noc2c(F)c3c(cc12)CC1(C(=O)NC(=O)NC1=O)[C@@H]1[C@@H](C)O[C@H](C)CN31	13000 nM	0.082	190 µM (≈ 76.5 µg/mL)	100 µM (≈ 40.2 µg/mL)	200 µM (≈ 80.5 µg/mL)	25 µM (≈ 10.1 µg/mL)	50 µM (≈ 20.1 µg/mL)	25 µM (≈ 10.1 µg/mL)	> 200 µM	1.6 µM (≈ 0.644 µg/mL)										

Reference: ChEMBL document CHEMBL3352584, “Novel DNA gyrase inhibiting spiropyrimidinetriones with a benzisoxazole scaffold: SAR and in vivo characterization” (J Med Chem, 2014)
